Source: ChEMBL document CHEMBL1240321, “Cyclostreptin binds covalently to microtubule pores and lumenal taxoid binding sites” (Nat Chem Biol, 2007)
Calls of active or inactive are those of the source. No cut-off for these calls is given here.

Experiments:
[1] = Induction of mitotic cell cycle arrest in potoroo PtK2 cells assessed as accumulation of cells at G2+M phase at 5 uM after 7 hrs by flow cytometry (Rvb= 22.1%); assay type: functional, Potorous tridactylus
[2] = Induction of mitotic cell cycle arrest in potoroo PtK2 cells assessed as accumulation of cells at SubG1 phase at 100 nM after 24 hrs by flow cytometry (Rvb= 0.9%); assay type: functional, Potorous tridactylus
[3] = Induction of mitotic cell cycle arrest in potoroo PtK2 cells assessed as accumulation at S phase at 5 uM treated for 7 hrs, washed followed by 16 hrs incubation by flow cytometry (Rvb= 16%); assay type: functional, Potorous tridactylus
A549 = assay: Induction of mitotic cell cycle arrest in human A549 cells assessed as accumulation at S phase at 100 nM after 24 hrs by flow cytometry (Rvb= 16%); assay type: functional
[4] = Induction of mitotic cell cycle arrest in potoroo PtK2 cells assessed as accumulation of cells at G2+M phase at 2 uM treated for 7 hrs, washed followed by 16 hrs incubation by flow cytometry (Rvb= 23%); assay type: functional, Potorous tridactylus
PtK2 [5] = assay: Induction of micronucleation in potoroo PtK2 cells at 2 uM treated for 7 hrs followed by compound washout measured after 48 hrs by flow cytometry; assay type: functional, cell-based; conditions: Potorous tridactylus
[6] = Induction of mitotic cell cycle arrest in potoroo PtK2 cells assessed as accumulation of cells at G2+M phase at 5 uM treated for 7 hrs, washed followed by 16 hrs incubation by flow cytometry (Rvb= 23%); assay type: functional, Potorous tridactylus
[7] = Cytotoxicity against human 1A9PTX10 cells; assay type: functional, cell-based; conditions: 1A9/ptx-10
PtK2 [8] = assay: Induction of microtubule bundle formation in potoroo PtK2 cells at 2 uM after 7 hrs by flow cytometry; assay type: cell-based; conditions: Potorous tridactylus
[9] = Induction of mitotic cell cycle arrest in human A2780AD cells assessed as accumulation of cells at G1/G0 phase at 100 nM after 24 hrs by flow cytometry (Rvb= 59.2%); assay type: functional, A2780 ADR
PtK2 [10] = assay: Induction of microtubule bundle formation in potoroo PtK2 cells at 5 uM treated for 7 hrs followed by compound washout measured after 48 hrs by flow cytometry; assay type: cell-based; conditions: Potorous tridactylus
[11] = Induction of mitotic cell cycle arrest in potoroo PtK2 cells assessed as accumulation of cells at SubG1 phase at 5 uM treated for 7 hrs, washed followed by 16 hrs incubation by flow cytometry (Rvb= 2%); assay type: functional, Potorous tridactylus
PtK2 [12] = assay: Induction of microtubule bundle formation in potoroo PtK2 cells at 5 uM after 7 hrs by flow cytometry; assay type: cell-based; conditions: Potorous tridactylus
[13] = Induction of mitotic cell cycle arrest in human A2780AD cells assessed as accumulation of cells at G2+M phase at 100 nM after 24 hrs by flow cytometry (Rvb= 20.5%); assay type: functional, A2780 ADR
[14] = Displacement of [3H]epothilone B from microtubule assessed as bound radioligand level at 20 uM treated after radioligand addition by competitive binding assay
[15] = Induction of mitotic cell cycle arrest in potoroo PtK2 cells assessed as accumulation at S phase at 5 uM treated for 7 hrs, washed followed by 48 hrs incubation by flow cytometry (Rvb= 10.7%); assay type: functional, Potorous tridactylus
[16] = Induction of mitotic cell cycle arrest in potoroo PtK2 cells assessed as accumulation of cells at SubG1 phase at 5 uM after 7 hrs by flow cytometry (Rvb= 2.4%); assay type: functional, Potorous tridactylus
[17] = Binding affinity to beta-tubulin 219-243 amino acid sequence by mass spectroscopy
Method in brief: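 Polymerized native microtubules (20 µM tubulin, 25 µM ligand, 30 min, 37 °C in GAB with 1 mM GTP) pelleted and washed, then digested with trypsin (2 h, 37 °C) or chymotrypsin (1 h, 25 °C). Peptides analysed by nano-HPLC triple-quadrupole MS with precursor ion scanning for the m/z 249.0 cyclostreptin fragment. Adduct stoichiometry taken from the 219–243 peptide signal.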

[18] = Displacement of [3H]epothilone B from microtubule assessed as bound radioligand level at 20 uM treated before radioligand addition by competitive binding assay
A2780 = assay: Induction of mitotic cell cycle arrest in human A2780 cells assessed as accumulation of cells at G2+M phase at 100 nM after 24 hrs by flow cytometry (Rvb= 20%); assay type: functional
[19] = Induction of mitotic cell cycle arrest in potoroo PtK2 cells assessed as accumulation of cells at G2+M phase at 2 uM after 7 hrs by flow cytometry (Rvb= 22.1%); assay type: functional, Potorous tridactylus
Tubulin (Homo sapiens) [20] = target: T1, Tubulin (Homo sapiens) (UniProt P68371+Q9H4B7+P0DPH7+P68366+Q13509+Q71U36+P04350+Q3ZCM7+P07437+P68363+Q9BQE3+Q6PEY2+Q13885+Q9BVA1+Q9BUF5); assay: Induction of covalent modification of tubulin at Thr220 and Asn228 in human A549 cells by HPLC analysis; assay type: cell-based
Method in brief: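 A549 monolayers exposed 24 h to 1 µM ligand or 0.1% DMSO. Tubulin purified from homogenate supernatant by one-step DEAE ion exchange (0.4 M KCl load, 0.8 M KCl elution) to 90% purity. Tryptic or chymotryptic digests analysed by HPLC-MRM with Q3 at m/z 249.0. Adduct fraction estimated from the areas of modified and unmodified peptide peaks.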

[21] = Induction of mitotic cell cycle arrest in potoroo PtK2 cells assessed as accumulation of cells at SubG1 phase at 5 uM treated for 7 hrs, washed followed by 48 hrs incubation by flow cytometry (Rvb= 1.1%); assay type: functional, Potorous tridactylus
[22] = Cytotoxicity against human A2780AD cells; assay type: functional, cell-based; conditions: A2780 ADR
[23] = Induction of micronucleation in potoroo PtK2 cells at 2 uM treated for 7 hrs followed by compound washout measured after 16 hrs by flow cytometry; assay type: functional, Potorous tridactylus
[24] = Induction of mitotic cell cycle arrest in potoroo PtK2 cells assessed as accumulation of cells at SubG1 phase at 2 uM treated for 7 hrs, washed followed by 16 hrs incubation by flow cytometry (Rvb= 2%); assay type: functional, Potorous tridactylus
[25] = Induction of micronucleation in potoroo PtK2 cells at 5 uM treated for 7 hrs followed by compound washout measured after 16 hrs by flow cytometry; assay type: functional, Potorous tridactylus
[26] = Induction of mitotic cell cycle arrest in potoroo PtK2 cells assessed as accumulation at S phase at 100 nM after 24 hrs by flow cytometry (Rvb= 12%); assay type: functional, Potorous tridactylus
PtK2 [27] = assay: Induction of micronucleation in potoroo PtK2 cells at 5 uM treated for 7 hrs followed by compound washout measured after 16 hrs by flow cytometry; conditions: Potorous tridactylus
Tubulin (Homo sapiens) [28] = target: T1, Tubulin (Homo sapiens); assay: Binding affinity to tubulin in human A549 cells
PtK2 [29] = assay: Displacement of Flutax-2 from microtubule in potoroo PtK2 cells at 100 uM; conditions: Potorous tridactylus
PtK2 [30] = assay: Induction of micronucleation in potoroo PtK2 cells at 2 uM treated for 7 hrs followed by compound washout measured after 16 hrs by flow cytometry; conditions: Potorous tridactylus

Q: Which Activity [1] does the source give for CC1=C[C@H]2[C@@H](O)[C@H](C)[C@@H](O)[C@@H]2[C@H]2[C@@H]3C4=C5O[C@](C)(CC[C@@H](OC4=O)[C@H]5C)[C@@H]3C[C@@H]12 [CYCLOSTREPTIN] here?
A: 35%

Q: What about the Activity [2] of the same molecule?
A: 4.6%

Q: What about the Activity [3] of the same molecule?
A: 12.6%

Q: And the Activity (A549)?
A: 9%

Q: What about the Activity [4] of the same molecule?
A: 59%

Q: And the Activity (PtK2 [5])?
A: Active

Q: What about the Activity [6] of the same molecule?
A: 65.5%

Q: And the IC50 [7]?
A: 0.24 µM

Q: What about the Activity (PtK2 [8]) of the same molecule?
A: 4%

Q: And the Activity [9]?
A: 6.6%

Q: What about the Activity (PtK2 [10]) of the same molecule?
A: Active

Q: What about the Activity [11] of the same molecule?
A: 3.4%

Q: What about the Activity (PtK2 [12]) of the same molecule?
A: 4%

Q: And the Activity [13]?
A: 71%

Q: And the Activity [14]?
A: 79%

Q: And the Activity [15]?
A: 8.6%

Q: And the Activity [16]?
A: 2.3%

Q: What about the Activity [17] of the same molecule?
A: Active

Q: And the Activity [18]?
A: 12%

Q: What about the Activity (A2780) of the same molecule?
A: 61%

Q: What about the Activity [19] of the same molecule?
A: 32%

Q: What about the Activity (Tubulin (Homo sapiens) [20]) of the same molecule?
A: Active

Q: What about the Activity [21] of the same molecule?
A: 5.4%

Q: What about the IC50 [22] of the same molecule?
A: 0.051 µM

Q: And the Activity [23]?
A: 70%

Q: What about the Activity [24] of the same molecule?
A: 3.5%

Q: And the Activity [25]?
A: 70%

Q: And the Activity [26]?
A: 14.8%

Q: And the Activity (PtK2 [27])?
A: 70%

Q: What about the Activity (Tubulin (Homo sapiens) [28]) of the same molecule?
A: Active

Q: What about the Activity (PtK2 [29]) of the same molecule?
A: Active

Q: What about the Activity (PtK2 [30]) of the same molecule?
A: 70%
